{"source": "ChEMBL document CHEMBL2010740", "about": "“Synthesis and evaluation of 2-amido-3-carboxamide thiophene CB₂ receptor agonists for pain management” (Bioorg Med Chem Lett, 2012)", "key": {"Rattus norvegicus [1]": {"tested_on": "Rattus norvegicus", "experiment": "Neurotoxicity in rat assessed as decrease in spontaneous locomotory activity at 10 umol/kg, ip after 30 mins", "type": "toxicity, organism-based", "set-up": "scale not given: the % may be the effect or the level left", "conditions": "in vivo, 0.5 h", "in_short": "(§1)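 Spontaneous horizontal locomotor activity in rats. Compound was given intraperitoneally 30 min before testing.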"}, "[2]": {"experiment": "AUC in rat at 3 umol/kg, iv", "type": "ADME, organism-based", "conditions": "plasma"}, "Rattus norvegicus [3]": {"tested_on": "Rattus norvegicus", "experiment": "Analgesic activity in rat complete Freund's adjuvant model of chronic inflammatory pain assessed as latency in paw withdrawal at 100 umol/kg, po administered 48 hrs after CFA-challenge measured after 60 mins", "type": "functional"}, "Cannabinoid receptor 1 [4]": {"target": "T1, Cannabinoid receptor 1 (Homo sapiens, UniProt P21554)", "T1 sequence (P21554 whole entry)": "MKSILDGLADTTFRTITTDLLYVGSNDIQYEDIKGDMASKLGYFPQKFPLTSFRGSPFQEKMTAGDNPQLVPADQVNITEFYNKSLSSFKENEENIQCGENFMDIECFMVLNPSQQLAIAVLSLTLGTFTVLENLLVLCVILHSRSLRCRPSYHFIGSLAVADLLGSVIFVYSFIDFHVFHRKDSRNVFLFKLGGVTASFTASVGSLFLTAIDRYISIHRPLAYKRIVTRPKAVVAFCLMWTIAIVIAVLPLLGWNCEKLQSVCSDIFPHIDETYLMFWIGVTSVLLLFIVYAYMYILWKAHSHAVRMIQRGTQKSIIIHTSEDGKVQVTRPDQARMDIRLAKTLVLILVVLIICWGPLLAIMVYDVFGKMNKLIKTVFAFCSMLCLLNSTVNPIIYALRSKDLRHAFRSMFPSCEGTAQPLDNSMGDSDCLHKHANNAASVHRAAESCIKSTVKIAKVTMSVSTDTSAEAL", "experiment": "Agonist activity at human recombinant CB1 receptor expressed in HEK293 cells assessed as inhibition of forskolin-induced cAMP production after 20 mins by ELISA", "type": "functional, cell-based", "in_short": "(§2)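 cAMP assay in HEK 293 cells stably expressing the relevant CB receptor, with a fixed concentration of forskolin. cAMP was quantified by ELISA. Activation is given as percent of the CP-55,940 control response.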"}, "Cannabinoid receptor 2 [5]": {"target": "T2, Cannabinoid receptor 2 (Rattus norvegicus, UniProt Q9QZN9)", "T2 sequence (Q9QZN9 whole entry)": "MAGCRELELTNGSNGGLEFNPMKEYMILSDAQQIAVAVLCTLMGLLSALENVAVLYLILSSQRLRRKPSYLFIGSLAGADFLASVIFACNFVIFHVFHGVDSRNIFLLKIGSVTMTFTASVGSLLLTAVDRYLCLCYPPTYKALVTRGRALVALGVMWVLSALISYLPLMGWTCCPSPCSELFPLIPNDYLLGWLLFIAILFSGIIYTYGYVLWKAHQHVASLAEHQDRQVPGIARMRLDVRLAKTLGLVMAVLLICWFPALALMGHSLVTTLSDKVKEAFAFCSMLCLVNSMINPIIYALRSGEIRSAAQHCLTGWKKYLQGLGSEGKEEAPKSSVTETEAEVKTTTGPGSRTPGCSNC", "experiment": "Displacement of [3H]CP-55940 from rat recombinant CB2 receptor expressed in HEK293 cells after 90 mins", "type": "cell-based", "in_short": "(§3)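 Competitive binding: [³H]CP-55,940 displaced from membranes of HEK 293 cells stably transfected with human or rat CB₂, or CHO cells stably transfected with human or rat CB₁. Reported as pKi. Determinations >2 (duplicate of duplicate).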"}, "Rattus norvegicus [6]": {"tested_on": "Rattus norvegicus", "experiment": "Analgesic activity in ip dosed rat incision model of post-operative pain assessed as reduction in paw withdrawal latency administered 90 mins post-surgical incision measured after 30 mins", "type": "functional, organism-based"}, "Rattus norvegicus [7]": {"tested_on": "Rattus norvegicus", "experiment": "Analgesic activity in ip dosed rat spinal nerve ligation model of neuropathic pain assessed as […] administered 2 weeks post-surgery measured after 30 mins", "type": "functional, organism-based", "in_short": "(§4)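 Rat spinal nerve ligation (Chung) neuropathic pain model. Dosing was intraperitoneal, two weeks after surgery and 30 min before testing. Read-out was mechanical allodynia (paw withdrawal threshold), given as a dose–response.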"}, "[8]": {"target": "T3, Cannabinoid receptor 2 (Rattus norvegicus) (UniProt Q9QZN9)", "T3 sequence (whole entry)": "T2 sequence (Q9QZN9 whole entry)", "experiment": "Agonist activity at rat recombinant CB2 receptor expressed in HEK293 cells co-expressing chimeric Gaq/o protein by FLIPR assay by FLIPR assay relative to CP55940", "type": "functional, cell-based", "in_short": "(§5)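 FLIPR functional assay in HEK 293 cells stably co-expressing chimeric Gαq/o protein and the CB receptor. Net peak evoked response was compared with the peak response to CP-55,940.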"}, "[9]": {"experiment": "Tmax in rat at 10 umol/kg, po", "type": "ADME, organism-based", "conditions": "in vivo"}, "[10]": {"experiment": "AUC in rat at 10 umol/kg, po", "type": "ADME, organism-based", "conditions": "plasma"}, "[11]": {"experiment": "Oral bioavailability in rat at 10 umol/kg", "type": "ADME, organism-based", "conditions": "in vivo"}, "Rattus norvegicus [12]": {"tested_on": "Rattus norvegicus", "experiment": "Neurotoxicity in rat assessed as decrease in spontaneous locomotory activity at 100 umol/kg, ip after 30 mins", "type": "toxicity, organism-based", "set-up": "scale not given: the % may be the effect or the level left", "conditions": "in vivo, 0.5 h", "in_short": "as §1"}, "[13]": {"experiment": "Half life in rat at 10 umol/kg, ip", "type": "ADME, organism-based", "conditions": "in vivo"}, "Cannabinoid receptor 1 [14]": {"target": "T1, Cannabinoid receptor 1", "experiment": "Displacement of [3H]CP-55940 from human recombinant CB1 receptor expressed in CHO cells after 90 mins", "type": "cell-based", "in_short": "as §3"}, "Cannabinoid receptor 2 [15]": {"target": "T4, Cannabinoid receptor 2 (Homo sapiens, UniProt P34972)", "T4 sequence (P34972 whole entry)": "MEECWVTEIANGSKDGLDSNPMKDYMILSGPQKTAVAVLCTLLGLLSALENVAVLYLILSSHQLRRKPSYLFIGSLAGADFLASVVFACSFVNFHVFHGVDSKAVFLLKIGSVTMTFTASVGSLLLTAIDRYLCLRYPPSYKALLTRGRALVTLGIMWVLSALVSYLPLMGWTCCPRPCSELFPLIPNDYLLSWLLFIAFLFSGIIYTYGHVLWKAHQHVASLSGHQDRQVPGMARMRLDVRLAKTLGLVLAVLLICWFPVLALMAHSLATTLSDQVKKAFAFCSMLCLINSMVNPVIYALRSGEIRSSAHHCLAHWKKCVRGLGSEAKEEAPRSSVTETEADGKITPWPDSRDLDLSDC", "experiment": "Agonist activity at human recombinant CB2 receptor expressed in HEK293 cells assessed as inhibition of forskolin-induced cAMP production after 20 mins by ELISA", "type": "functional, cell-based", "in_short": "as §2"}, "Rattus norvegicus [16]": {"tested_on": "Rattus norvegicus", "experiment": "Analgesic activity in rat complete Freund's adjuvant model of chronic inflammatory pain assessed as reduction in thermal hyperalgesia at 3 umol/kg, ip administered 48 hrs after CFA-challenge measured after 60 mins", "type": "functional, organism-based"}, "Rattus norvegicus [17]": {"tested_on": "Rattus norvegicus", "experiment": "Analgesic activity in po dosed rat complete Freund's adjuvant model of chronic inflammatory pain assessed as latency in paw withdrawal administered 48 hrs after CFA-challenge measured after 60 mins", "type": "functional, organism-based"}, "Cannabinoid receptor 1 [18]": {"target": "T5, Cannabinoid receptor 1 (Rattus norvegicus, UniProt P20272)", "T5 sequence (P20272 whole entry)": "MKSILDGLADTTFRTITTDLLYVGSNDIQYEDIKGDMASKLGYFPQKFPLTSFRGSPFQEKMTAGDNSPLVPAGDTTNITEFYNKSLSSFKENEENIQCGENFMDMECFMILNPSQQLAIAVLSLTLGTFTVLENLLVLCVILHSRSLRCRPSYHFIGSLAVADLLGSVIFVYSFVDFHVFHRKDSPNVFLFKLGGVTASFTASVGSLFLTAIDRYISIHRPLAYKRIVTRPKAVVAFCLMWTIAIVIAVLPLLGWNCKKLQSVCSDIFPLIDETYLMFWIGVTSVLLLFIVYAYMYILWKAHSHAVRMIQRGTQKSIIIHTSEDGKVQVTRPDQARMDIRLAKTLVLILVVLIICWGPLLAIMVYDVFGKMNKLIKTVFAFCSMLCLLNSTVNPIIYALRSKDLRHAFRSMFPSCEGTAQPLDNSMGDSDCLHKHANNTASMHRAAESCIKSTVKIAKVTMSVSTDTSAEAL", "experiment": "Agonist activity at rat recombinant CB1 receptor expressed in HEK293 cells assessed as inhibition of forskolin-induced cAMP production after 20 mins by ELISA", "type": "functional, cell-based", "in_short": "as §2"}, "Cannabinoid receptor 2 [19]": {"target": "T2, Cannabinoid receptor 2", "experiment": "Agonist activity at rat recombinant CB2 receptor expressed in HEK293 cells assessed as inhibition of forskolin-induced cAMP production after 20 mins by ELISA", "type": "functional, cell-based", "in_short": "as §2"}, "Rattus norvegicus [20]": {"tested_on": "Rattus norvegicus", "experiment": "Analgesic activity in ip dosed rat chronic constriction injury model of neuropathic pain assessed as reduction in mechanical allodynia administered 2 weeks post-surgery measured after 30 mins", "type": "functional, organism-based"}, "Cannabinoid receptor 2 [21]": {"target": "T4, Cannabinoid receptor 2", "experiment": "Displacement of [3H]CP-55940 from human recombinant CB2 receptor expressed in HEK293 cells after 90 mins", "type": "cell-based", "in_short": "as §3"}, "[22]": {"experiment": "Plasma protein binding in human", "type": "ADME, cell-free", "conditions": "read-out: PPB (converted)"}, "Rattus norvegicus [23]": {"tested_on": "Rattus norvegicus", "experiment": "Analgesic activity in rat chronic constriction injury model of neuropathic pain assessed as reduction in mechanical allodynia at 3 umol/kg, ip administered 2 weeks post-surgery measured after 30 mins", "type": "functional", "set-up": "scale not given: the % may be the effect or the level left"}, "Rattus norvegicus [24]": {"tested_on": "Rattus norvegicus", "experiment": "Analgesic activity in rat incision model of post-operative pain assessed as reduction in paw withdrawal latency at 10 umol/kg, ip administered 90 mins post-surgical incision measured after 30 mins", "type": "functional", "set-up": "scale not given: the % may be the effect or the level left"}, "Cannabinoid receptor 2 [25]": {"target": "T4, Cannabinoid receptor 2", "experiment": "Agonist activity at human recombinant CB2 receptor expressed in HEK293 cells co-expressing chimeric Gaq/o protein by FLIPR assay", "type": "functional, cell-based", "in_short": "as §5"}, "Rattus norvegicus [26]": {"tested_on": "Rattus norvegicus", "experiment": "Analgesic activity in rat chronic constriction injury model of neuropathic pain assessed as reduction in mechanical allodynia at 10 umol/kg, ip administered 2 weeks post-surgery measured after 30 mins", "type": "functional", "set-up": "scale not given: the % may be the effect or the level left"}, "[27]": {"experiment": "Cmax in rat at 10 umol/kg, ip", "type": "ADME, organism-based", "set-up": "dose 10 umol/kg, route intraperitoneal", "conditions": "in vivo"}, "Rattus norvegicus [28]": {"tested_on": "Rattus norvegicus", "experiment": "Analgesic activity in rat spinal nerve ligation model of neuropathic pain assessed as […] at 10 umol/kg, ip administered 2 weeks post-surgery measured after 30 mins", "type": "functional", "set-up": "scale not given: the % may be the effect or the level left", "in_short": "as §4"}, "[29]": {"experiment": "Cmax in rat at 10 umol/kg, po", "type": "ADME, organism-based", "set-up": "dose 10 umol/kg, route oral", "conditions": "in vivo"}, "Rattus norvegicus [30]": {"tested_on": "Rattus norvegicus", "experiment": "Analgesic activity in rat spinal nerve ligation model of neuropathic pain assessed as […] at 3 umol/kg, ip administered 2 weeks post-surgery measured after 30 mins", "type": "functional", "set-up": "scale not given: the % may be the effect or the level left", "in_short": "as §4"}, "[31]": {"experiment": "AUC in rat at 10 umol/kg, ip", "type": "ADME, organism-based", "conditions": "plasma"}, "Rattus norvegicus [32]": {"tested_on": "Rattus norvegicus", "experiment": "Analgesic activity in rat spinal nerve ligation model of neuropathic pain assessed as […] at 30 umol/kg, ip administered 2 weeks post-surgery measured after 30 mins", "type": "functional", "set-up": "scale not given: the % may be the effect or the level left", "in_short": "as §4"}, "[33]": {"target": "T3, Cannabinoid receptor 2 (Rattus norvegicus)", "experiment": "Agonist activity at rat recombinant CB2 receptor expressed in HEK293 cells assessed as inhibition of forskolin-induced cAMP production after 20 mins by ELISA relative to CP55940", "type": "functional, cell-based", "in_short": "as §2"}, "Cannabinoid receptor 1 [34]": {"target": "T5, Cannabinoid receptor 1", "experiment": "Displacement of [3H]CP-55940 from rat recombinant CB1 receptor expressed in CHO cells after 90 mins", "type": "cell-based", "in_short": "as §3"}}, "note": "Activity calls are given as the source filed them.", "data": [{"smiles": "CCCNC(=O)c1c(NC(=O)C23CC4CC(CC2C4)C3)sc2c1CCOC2", "values": [{"measurement": "Activity", "setting": "Rattus norvegicus [1]", "value": 18, "unit": "%"}, {"measurement": "AUC", "setting": "[2]", "value": 320, "unit": "ng·h/mL"}, {"measurement": "Activity", "setting": "Rattus norvegicus [3]", "value": 58, "unit": "%"}, {"measurement": "IC50", "setting": "Cannabinoid receptor 1 [4]", "value": 3.47, "unit": "µM"}, {"measurement": "Ki", "setting": "Cannabinoid receptor 2 [5]", "value": 33.9, "unit": "nM"}, {"measurement": "Activity", "setting": "Rattus norvegicus [6]", "value": "Dose-dependent effect"}, {"measurement": "Activity", "setting": "Rattus norvegicus [7]", "value": "Dose-dependent effect"}, {"measurement": "Imax", "setting": "[8]", "value": 79, "unit": "%"}, {"measurement": "Tmax", "setting": "[9]", "value": 1.2, "unit": "h"}, {"measurement": "AUC", "setting": "[10]", "value": 123, "unit": "ng·h/mL"}, {"measurement": "bioavailability", "setting": "[11]", "value": 11, "unit": "%"}, {"measurement": "Activity", "setting": "Rattus norvegicus [12]", "value": 83, "unit": "%"}, {"measurement": "half-life", "setting": "[13]", "value": 402, "unit": "min"}, {"measurement": "Ki", "setting": "Cannabinoid receptor 1 [14]", "value": 1550, "unit": "nM"}, {"measurement": "IC50", "setting": "Cannabinoid receptor 2 [15]", "value": 1.95, "unit": "nM"}, {"measurement": "Activity", "setting": "Rattus norvegicus [16]", "value": "Active"}, {"measurement": "Activity", "setting": "Rattus norvegicus [17]", "value": "Dose-dependent effect"}, {"measurement": "IC50", "setting": "Cannabinoid receptor 1 [18]", "value": 1410, "unit": "nM"}, {"measurement": "IC50", "setting": "Cannabinoid receptor 2 [19]", "value": 9.33, "unit": "nM"}, {"measurement": "Activity", "setting": "Rattus norvegicus [20]", "value": "Dose-dependent effect"}, {"measurement": "Ki", "setting": "Cannabinoid receptor 2 [21]", "value": 20.9, "unit": "nM"}, {"measurement": "fraction unbound", "setting": "[22]", "value": 0.02}, {"measurement": "Activity", "setting": "Rattus norvegicus [23]", "value": 22, "unit": "%"}, {"measurement": "Activity", "setting": "Rattus norvegicus [24]", "value": 45, "unit": "%"}, {"measurement": "IC50", "setting": "Cannabinoid receptor 2 [25]", "value": 70.8, "unit": "nM"}, {"measurement": "Activity", "setting": "Rattus norvegicus [26]", "value": 55, "unit": "%"}, {"measurement": "Cmax", "setting": "[27]", "value": 150, "unit": "ng/mL"}, {"measurement": "Activity", "setting": "Rattus norvegicus [28]", "value": 29, "unit": "%"}, {"measurement": "Cmax", "setting": "[29]", "value": 39, "unit": "ng/mL"}, {"measurement": "Activity", "setting": "Rattus norvegicus [30]", "value": 8, "unit": "%"}, {"measurement": "AUC", "setting": "[31]", "value": 1020, "unit": "ng·h/mL"}, {"measurement": "Activity", "setting": "Rattus norvegicus [32]", "value": 60, "unit": "%"}, {"measurement": "Imax", "setting": "[33]", "value": 72, "unit": "%"}, {"measurement": "Ki", "setting": "Cannabinoid receptor 1 [34]", "value": 302, "unit": "nM"}]}]}
